Data on two compounds can be found in ChEMBL document CHEMBL3864187, “Discovery and Characterization of a Peptoid with Antifungal Activity against Cryptococcus neoformans” (ACS Med Chem Lett, 2016).

Converted amounts (≈) assume the structure as drawn. The source made the active and inactive calls. Where a SMILES comes first, the peptide text is derived from it. [ ]: non-standard residue; d: D form. NFurfurylGly = O=C(O)CNCc1ccco1; Gly(N(CH2)3NH2) = NCCCNCC(=O)O; Nphe = O=C(O)CNCc1ccccc1

Data set [1] in a line: Antifungal activity against Cryptococcus neoformans serotype A H99S assessed as inhibition of colony growth measured after 72 hrs by PrestoBlue staining based broth dilution method. The class given is functional. To be noted: for MIC: Cryptococcus neoformans var. grubii H99S. In a few lines:
(§1)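 Standard broth dilution of the synthesized, HPLC-purified peptoid against C. neoformans in a triplicate-sample format with 72 h incubation; MIC is the lowest concentration that inhibits growth.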
For orientation: In broth dilution the organism is exposed to a series of concentrations in liquid medium.

For another data set, the species on record is Mus musculus. The data set is described as follows: Cytotoxicity against mouse NIH/3T3 cells at 6.3 ug/ml measured after 48 hrs by MTT assay. The class given is toxicity, cell-based. To be noted: nih3t3, 48 h. The method, boiled down:
(§2)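 Cells were exposed to peptoid across 800 to 3.1 μg/mL. IC50 is defined as the concentration giving 50% growth inhibition. Cytotoxicity was also scored at 6.3 μg/mL within this range.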
Background: Tetrazolium dyes change colour on reduction, which living cells bring about.

A short description of data set [2]: Cytotoxicity against human HepG2 cells at 6.3 ug/ml measured after 48 hrs by MTT assay. The class given is toxicity, cell-based. Particulars: hepg2, 48 h. In a few lines: as §2
Data set [3] deals with Cryptococcus neoformans. In words: Fungicidal activity against Cryptococcus neoformans serotype A H99S at =>6.3 ug/mL measured after 72 hrs by broth dilution method. The class given is functional. To be noted: Cryptococcus neoformans var. grubii H99S. The method, boiled down: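 Broth MIC assay over a range of peptoid concentrations with 72 h incubation. Triplicate wells are pooled, washed with PBS to remove drug and spotted onto YPD agar. Fungicidal activity means no colony regrowth; recovery of colonies means fungistatic only.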

Data set [4] is described as follows: Antifungal activity against Cryptococcus neoformans serotype D ATCC 24067 after 72 hrs by PrestoBlue staining based broth dilution method. The class given is functional, Cryptococcus deneoformans. The method, boiled down: as §1
Data set [5] relates to Cryptococcus neoformans. In words: Antifungal activity against Cryptococcus neoformans serotype A clinical isolate B18 after 72 hrs by PrestoBlue staining based broth dilution method. Particulars: isolate B18, 72 h. The class given is functional. In a few lines: (§3)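 Standard broth dilution MIC assay run in triplicate samples with 72 h incubation. The MIC is the lowest concentration inhibiting growth. An IC50 (50% inhibitory concentration) is also derived from the same assay.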

Data set [6] deals with Cryptococcus neoformans. In words: Antifungal activity against Cryptococcus neoformans serotype A clinical isolate B24 after 72 hrs by PrestoBlue staining based broth dilution method. To be noted: isolate B24, 72 h. The class given is functional. In a few lines: as §3
A short description of data set [7]: Antifungal activity against Cryptococcus neoformans serotype D clinical isolate AD 12-27 after 72 hrs by PrestoBlue staining based broth dilution method. The class given is functional, Cryptococcus deneoformans. In a few lines: as §3
The nature of data set [8]: Antifungal activity against Cryptococcus neoformans serotype D clinical isolate AD 12-30 after 72 hrs by PrestoBlue staining based broth dilution method. The class given is functional, Cryptococcus deneoformans. In a few lines:
as §3

Data set [9] in a line: Cytotoxicity against mouse NIH/3T3 cells measured after 48 hrs by MTT assay. The class given is toxicity, NIH3T3. In a few lines:
as §2

A short description of data set [10]: Cytotoxicity against human HepG2 cells measured after 48 hrs by MTT assay. The class given is toxicity, cell-based. The method, boiled down: as §2
Data set [11] is described as follows: Cytotoxicity against human HPL1A cells measured after 48 hrs by MTT assay. The class given is toxicity, cell-based. In a few lines: as §2
Data set [12] in a line: Cytotoxicity against human erythrocytes assessed as hemolysis measured after 1 hr by spectrophotometric method. The class given is toxicity, cell-based. Particulars: erythrocyte. In a few lines: (§4)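 Human erythrocytes were exposed to peptoid across 800 to 3.1 μg/mL. HC10 is defined as the concentration lysing 10% of erythrocytes. Lysis was also scored at 6.3 μg/mL.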
The nature of data set [13]: Selectivity index, ratio of IC50 for mouse NIH/3T3 cells to MIC for Cryptococcus neoformans serotype A H99S. In a few lines:
(§5)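 Mammalian toxicity tested at 800 to 3.1 μg/mL. IC50 (50% growth inhibition) was measured in NIH/3T3, HepG2 and HPL1A cells, and HC10 (10% lysis) in human erythrocytes. Each value was divided by the broth-dilution MIC against H99S.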

Data set [14] is described as follows: Selectivity index, ratio of IC50 for human HepG2 cells to MIC for Cryptococcus neoformans serotype A H99S. In a few lines: as §5
Data set [15] can be described thus: Selectivity index, ratio of IC50 for human HPL1A cells to MIC for Cryptococcus neoformans serotype A H99S. In a few lines:
as §5

A short description of data set [16]: Selectivity index, ratio of HC10 for human erythrocytes to MIC for Cryptococcus neoformans serotype A H99S. In a few lines: as §5
Data set [17] in a line: Metabolic stability in human serum assessed as compound degradation at 0.1 mg/mL measured after 48 hrs by RP-HPLC analysis. The class given is ADME.
A short description of data set [18]: Cytotoxicity against human HPL1A cells at 6.3 ug/ml measured after 48 hrs by MTT assay. The class given is toxicity, cell-based. The method, boiled down: as §2
A short description of data set [19]: Hemolytic activity against human erythrocytes at 6.3 ug/ml measured after 1 hr by spectrophotometric method. The class given is cell-based. Particulars: erythrocyte. The method, boiled down: as §4

For the compound `NCCCN(CC(=O)N(CC(=O)N(CC(N)=O)Cc1ccco1)Cc1ccccc1)C(=O)CN(Cc1ccccc1)C(=O)CNCc1ccccc1` (H-[Nphe][Nphe][Gly(N(CH2)3NH2)][Nphe][NFurfurylGly]-NH2), the minimum inhibitory concentration (MIC) (as a rule, the least concentration at which growth counts as inhibited) in data set [1] is greater than 200 µg/mL.

On to `CCCCCCCCCCCCCNCC(=O)N(CCCCN)CC(=O)N(CC(N)=O)Cc1ccco1`, for which the IC50 (usually the concentration that inhibits the measured activity by half) in [1] turned out to be 0.68 µg/mL (≈ 1.3 µM); in [4] it was 3.9 µg/mL (≈ 7.47 µM); in the data set on Cryptococcus neoformans [5] it was 12.2 µg/mL (≈ 23.4 µM); with Cryptococcus neoformans [6], 10.7 µg/mL (≈ 20.5 µM); in data set [7], 4 µg/mL (≈ 7.67 µM); in data set [8], 6.9 µg/mL (≈ 13.2 µM). For the same compound, the MIC in data set [1] was determined as 6.3 µg/mL (≈ 12.1 µM); in [4] (Cryptococcus deneoformans) it was 6.3 µg/mL (≈ 12.1 µM); in the data set with Cryptococcus neoformans [5], 25 µg/mL (≈ 47.9 µM); in the data set on Cryptococcus neoformans [6] it was 12.5 µg/mL (≈ 24 µM); in data set [7] (Cryptococcus deneoformans) it was 25 µg/mL (≈ 47.9 µM); in [8] (Cryptococcus deneoformans), 25 µg/mL (≈ 47.9 µM). In addition, the Activity entry (in the data set filed under Mus musculus; in data set [2]; in data set [18]; in [19]) was “Non-Toxic” throughout. The result in the data set on Cryptococcus neoformans [3] was Active. Further, the IC50 at 48 h was 48.6 to 50.3 µg/mL (≈ 93.1 to 96.4 µM) in data set [9], 43.6 to 56.2 µg/mL (≈ 83.6 to 108 µM) in data set [10] and 36.3 µg/mL (≈ 69.6 µM) in data set [11]. In data set [12], the HC10 stood at 68.7 µg/mL. Further, the “Selectivity Index” value in data set [13] worked out at 8; in data set [14], 9; in data set [15], 6; in [16], 11. In addition, the Stability entry in data set [17] is “Stable”.
